Measurements: article PMC2871064 (Cancer research, 2010)
Where two headings read alike, the source gives them in different places.

Key:
SK-MEL-3 xenografts = test: Tissue distribution in mice bearing SK-MEL-3 xenografts; format: in vivo, NCr^nu/nu mice; details: SK-MEL-3 xenograft mice; for Tissue distribution: Blood: tail vein
Outline: (§1)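 Male athymic NCr nu/nu mice received 0.25 mL of cells (8 × 10⁶/mL in 1:1 D-PBS-glucose-pyruvate/Matrigel) into the right hind flank. Tumours were used at 100–500 mm³ (~21 days). Tail-vein bolus of ~74 KBq tracer in 0.05 mL; n = 5 per time point. Mice were killed by CO₂ at 1, 4 and 24 h. Organs and tumour were weighed wet and gamma-counted; results are %ID/g, mean ± SD.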

A375 xenografts = test: Tissue distribution in mice bearing A375 xenografts; format: in vivo, NCr^nu/nu mice; details: A375 xenograft mice; for Tissue distribution: Blood: tail vein
Outline: as §1

SK-MEL-3 tumors = test: Effect of [^131I]MIP-1145 on SK-MEL-3 tumor growth and survival; format: in vivo, athymic nude mice; details: multiple doses, 25 MBq or 2.5 GBq/m^2
[1] = Pharmacokinetics and gamma camera imaging in cynomolgus monkeys; format: in vivo
Outline: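 Four cynomolgus monkeys (2 female, 2 male), Telazol-anaesthetised, received 185 MBq radiotracer iv without thyroid blockade. Serial anterior/posterior gamma-camera imaging was performed. Blood was drawn at 5, 30, 60, 120 and 360 min and at 24, 48 and 72 h. Urine was pooled over 0–6, 6–24, 24–48 and 48–72 h. Analysis was non-compartmental, with CL = dose/AUC and Vss = MRT × CL.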

[2] = Projected human dosimetry extrapolated from cynomolgus monkey scintigraphy; format: in vivo, cynomolgus monkeys
Outline: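 Regions of interest (total body, lung, kidney, thyroid, eye) were drawn on anterior/posterior monkey images at each time point. Uptake was normalised to % total body dose, with the first pre-voiding image set as 100%. Time integrals went into OLINDA/EXM: adult male phantom, 4.8 h bladder voiding interval, unit-density sphere model for eye. The intestine margin is referenced to a 45 Gy limit at 4.7 GBq/70 kg.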

[3] = Monte Carlo simulation of radiation dose to human eye substructures; details: human projection
B16F10 xenografts = details: cited from earlier work
[4] = both, cynomolgus monkey, blood, iv, 185 MBq
[5] = at anticipated human dose 4.7 GBq/70 kg patient
[6] = extrapolated from cynomolgus monkeys

## CCN(CC)CCNC(=O)c1cc(I)c(NC(=O)c2ccc(F)cc2)cc1OC [[^131I]MIP-1145, N-(2-diethylamino-ethyl)-4-(4-fluoro-benzamido)-5-iodo-2-methoxy-benzamide]
SK-MEL-3 xenografts; 1 hour
  Tissue distribution: Adipose: 4.15 ± 2.89 %ID/g
  Tissue distribution: Bone: 1.71 ± 0.28 %ID/g
  Tissue distribution: Brain: 0.82 ± 0.06 %ID/g
  Tissue distribution: Heart: 2.36 ± 0.18 %ID/g
  Tissue distribution: Kidneys: 16.55 ± 0.52 %ID/g
  Tissue distribution: Large Intestine: 2.93 ± 0.54 %ID/g
  Tissue distribution: Liver: 7.94 ± 1.12 %ID/g
  Tissue distribution: Lungs: 9.70 ± 1.28 %ID/g
  Tissue distribution: Skeletal Muscle: 1.39 ± 0.16 %ID/g
  Tissue distribution: Small Intestine: 15.19 ± 1.50 %ID/g
  Tissue distribution: Spleen: 7.26 ± 1.18 %ID/g
  Tissue distribution: Stomach: 12.85 ± 2.53 %ID/g
  Tissue distribution: Testes: 1.51 ± 0.18 %ID/g
  Tissue distribution: Tumor: 3.77 ± 1.68 %ID/g
SK-MEL-3 xenografts; 1 hour post-injection
  Tissue distribution: Blood: 0.75 ± 0.12 %ID/g
SK-MEL-3 xenografts; 4 hours
  Tissue distribution: Adipose: 1.03 ± 0.26 %ID/g
  Tissue distribution: Bone: 0.95 ± 0.14 %ID/g
  Tissue distribution: Brain: 0.19 ± 0.02 %ID/g
  Tissue distribution: Heart: 1.32 ± 0.18 %ID/g
  Tissue distribution: Kidneys: 13.12 ± 2.68 %ID/g
  Tissue distribution: Large Intestine: 18.91 ± 3.84 %ID/g
  Tissue distribution: Liver: 5.18 ± 0.59 %ID/g
  Tissue distribution: Lungs: 6.87 ± 1.33 %ID/g
  Tissue distribution: Skeletal Muscle: 0.73 ± 0.16 %ID/g
  Tissue distribution: Small Intestine: 17.21 ± 2.05 %ID/g
  Tissue distribution: Spleen: 3.75 ± 0.60 %ID/g
  Tissue distribution: Stomach: 10.74 ± 2.52 %ID/g
  Tissue distribution: Testes: 1.07 ± 0.09 %ID/g
  Tissue distribution: Tumor: 8.82 ± 3.55 %ID/g
SK-MEL-3 xenografts; 4 hours post-injection
  Tumor:blood ratio: 25.2
  Tissue distribution: Blood: 0.35 ± 0.04 %ID/g
SK-MEL-3 xenografts; 24 hours
  Tissue distribution: Adipose: 0.09 ± 0.05 %ID/g
  Tissue distribution: Bone: 0.09 ± 0.08 %ID/g
  Tissue distribution: Brain: 0.01 ± 0.01 %ID/g
  Tissue distribution: Heart: 0.04 ± 0.03 %ID/g
  Tissue distribution: Kidneys: 0.51 ± 0.18 %ID/g
  Tissue distribution: Large Intestine: 2.24 ± 0.67 %ID/g
  Tissue distribution: Liver: 0.50 ± 0.07 %ID/g
  Tissue distribution: Lungs: 0.29 ± 0.08 %ID/g
  Tissue distribution: Skeletal Muscle: 0.03 ± 0.02 %ID/g
  Tissue distribution: Small Intestine: 1.03 ± 0.24 %ID/g
  Tissue distribution: Spleen: 0.12 ± 0.03 %ID/g
  Tissue distribution: Stomach: 1.41 ± 0.53 %ID/g
  Tissue distribution: Testes: 0.22 ± 0.02 %ID/g
  Tissue distribution: Tumor: 5.91 ± 3.94 %ID/g
SK-MEL-3 xenografts; 24 hours post-injection
  Tumor:blood ratio: 197
  Tissue distribution: Blood: 0.03 ± 0.00 %ID/g
A375 xenografts; 1 hour
  Tissue distribution: Adipose: 1.56 ± 0.23 %ID/g
  Tissue distribution: Bone: 1.34 ± 0.12 %ID/g
  Tissue distribution: Brain: 0.60 ± 0.17 %ID/g
  Tissue distribution: Heart: 1.96 ± 0.33 %ID/g
  Tissue distribution: Kidneys: 14.26 ± 2.73 %ID/g
  Tissue distribution: Large Intestine: 2.69 ± 0.49 %ID/g
  Tissue distribution: Liver: 6.79 ± 1.33 %ID/g
  Tissue distribution: Lungs: 9.81 ± 0.88 %ID/g
  Tissue distribution: Skeletal Muscle: 1.03 ± 0.09 %ID/g
  Tissue distribution: Small Intestine: 9.19 ± 3.32 %ID/g
  Tissue distribution: Spleen: 4.54 ± 1.34 %ID/g
  Tissue distribution: Stomach: 6.22 ± 2.34 %ID/g
  Tissue distribution: Testes: 1.58 ± 0.22 %ID/g
  Tissue distribution: Tumor: 2.38 ± 0.75 %ID/g
A375 xenografts; 1 hour post-injection
  Tissue distribution: Blood: 0.46 ± 0.05 %ID/g
A375 xenografts; 4 hours
  Tissue distribution: Adipose: 1.10 ± 0.46 %ID/g
  Tissue distribution: Bone: 0.74 ± 0.07 %ID/g
  Tissue distribution: Brain: 0.16 ± 0.01 %ID/g
  Tissue distribution: Heart: 1.04 ± 0.06 %ID/g
  Tissue distribution: Kidneys: 8.53 ± 1.20 %ID/g
  Tissue distribution: Large Intestine: 13.81 ± 5.14 %ID/g
  Tissue distribution: Liver: 4.30 ± 0.45 %ID/g
  Tissue distribution: Lungs: 7.24 ± 1.31 %ID/g
  Tissue distribution: Skeletal Muscle: 0.58 ± 0.12 %ID/g
  Tissue distribution: Small Intestine: 12.44 ± 2.02 %ID/g
  Tissue distribution: Spleen: 2.57 ± 0.51 %ID/g
  Tissue distribution: Stomach: 4.57 ± 1.77 %ID/g
  Tissue distribution: Testes: 0.90 ± 0.13 %ID/g
  Tissue distribution: Tumor: 1.19 ± 0.07 %ID/g
A375 xenografts; 4 hours post-injection
  Tissue distribution: Blood: 0.26 ± 0.04 %ID/g
A375 xenografts; 24 hours
  Tissue distribution: Adipose: 0.13 ± 0.12 %ID/g
  Tissue distribution: Bone: 0.03 ± 0.02 %ID/g
  Tissue distribution: Brain: 0.01 ± 0.00 %ID/g
  Tissue distribution: Heart: 0.02 ± 0.02 %ID/g
  Tissue distribution: Kidneys: 0.21 ± 0.08 %ID/g
  Tissue distribution: Large Intestine: 1.35 ± 0.36 %ID/g
  Tissue distribution: Liver: 0.32 ± 0.06 %ID/g
  Tissue distribution: Lungs: 0.37 ± 0.15 %ID/g
  Tissue distribution: Skeletal Muscle: 0.02 ± 0.01 %ID/g
  Tissue distribution: Small Intestine: 0.59 ± 0.24 %ID/g
  Tissue distribution: Spleen: 0.15 ± 0.20 %ID/g
  Tissue distribution: Stomach: 0.67 ± 0.27 %ID/g
  Tissue distribution: Testes: 0.16 ± 0.05 %ID/g
  Tissue distribution: Tumor: 0.04 ± 0.02 %ID/g
A375 xenografts; 24 hours post-injection
  Tissue distribution: Blood: 0.04 ± 0.02 %ID/g
SK-MEL-3 tumors
  Duration of response: over 125 days
[1]; [4]
  MRT: 47 ± 5 h
  Vd: 19 ± 3 L
  clearance: 6.67 mL/min
[1]; cynomolgus monkeys, by 72 hours post-injection
  Injected dose recovered in the urine: 28%
[2]; [5]
  Margin of lower large intestine dose below the allowable exposure limit of 45 Gy: 3.3 times
  Radiation absorbed dose to the lower large intestine: 13.3 Gy
  Radiation dose to the eye: 6.1 Gy
[2]; [6]
  Effective Dose: 1.40E+00 ± 6.30E-01 mGy/MBq
  Effective Dose Equivalent: 9.20E-01 ± 3.70E-01 mGy/MBq
  Projected human organ radiation absorbed dose: Brain: 7.00E-02 ± 1.50E-02 mGy/MBq
  Projected human organ radiation absorbed dose: Breasts: 6.40E-02 ± 1.40E-02 mGy/MBq
  Projected human organ radiation absorbed dose: Eyes: 1.30E+00 ± 6.70E-01 mGy/MBq
  Projected human organ radiation absorbed dose: Gallbladder Wall: 1.20E-01 ± 1.90E-02 mGy/MBq
  Projected human organ radiation absorbed dose: Heart Wall: 8.00E-02 ± 1.80E-02 mGy/MBq
  Projected human organ radiation absorbed dose: Kidneys: 1.10E-01 ± 7.70E-02 mGy/MBq
  Projected human organ radiation absorbed dose: Liver: 8.60E-02 ± 1.70E-02 mGy/MBq
  Projected human organ radiation absorbed dose: Lungs: 6.70E-02 ± 2.00E-02 mGy/MBq
  Projected human organ radiation absorbed dose: Muscle: 8.80E-02 ± 1.60E-02 mGy/MBq
  Projected human organ radiation absorbed dose: Osteogenic Cells: 1.60E-01 ± 3.30E-02 mGy/MBq
  Projected human organ radiation absorbed dose: Ovaries: 2.00E-01 ± 1.90E-02 mGy/MBq
  Projected human organ radiation absorbed dose: Pancreas: 9.20E-02 ± 1.90E-02 mGy/MBq
  Projected human organ radiation absorbed dose: Red Marrow: 8.70E-02 ± 1.40E-02 mGy/MBq
  Projected human organ radiation absorbed dose: Skin: 6.60E-02 ± 1.40E-02 mGy/MBq
  Projected human organ radiation absorbed dose: Small Intestine: 3.40E-01 ± 1.80E-02 mGy/MBq
  Projected human organ radiation absorbed dose: Spleen: 8.50E-02 ± 1.80E-02 mGy/MBq
  Projected human organ radiation absorbed dose: Stomach Wall: 9.80E-02 ± 1.80E-02 mGy/MBq
  Projected human organ radiation absorbed dose: Testes: 8.60E-02 ± 1.60E-02 mGy/MBq
  Projected human organ radiation absorbed dose: Thymus: 7.80E-02 ± 1.70E-02 mGy/MBq
  Projected human organ radiation absorbed dose: Uterus: 1.50E-01 ± 1.80E-02 mGy/MBq
  Projected human radiation absorbed dose: Total Body: 1.00E-01 ± 1.60E-02 mGy/MBq
[2]; extrapolated from cynomolgus monkeys, adult male phantom
  Projected human organ radiation absorbed dose: Adrenals: 8.50E-02 ± 1.80E-02 mGy/MBq
[2]; extrapolated from cynomolgus monkeys, 4.8 hour voiding interval
  Projected human organ radiation absorbed dose: Urinary Bladder Wall: 6.20E-01 ± 4.10E-02 mGy/MBq
[2]; extrapolated from cynomolgus monkeys, lower large intestine
  Projected human organ radiation absorbed dose: LLI Wall: 2.80E+00 ± 1.80E-02 mGy/MBq
[2]; extrapolated from cynomolgus monkeys, upper large intestine
  Projected human organ radiation absorbed dose: ULI Wall: 1.10E+00 ± 1.50E-02 mGy/MBq
[2]; extrapolated from cynomolgus monkeys, without thyroid blockade
  Projected human organ radiation absorbed dose: Thyroid: 1.80E+01 ± 1.30E+01 mGy/MBq
[2]; human projection, dose-limiting organ lower large intestine
  Therapeutic dose supported as safe for administration: up to 16.2 GBq
[2]; organs other than thyroid, large intestine and eyes
  Projected human radiation absorbed dose: all other organs: 0.064-1.1 mGy/MBq
[3]
  Administered activity needed to reach the lens TD5/5 of 10 Gy for cataracts: 7.7 GBq
  Administered activity needed to reach the retina TD5/5 of 45 Gy for retinopathy: 20.8 GBq
B16F10 xenografts; specific activity 55.5 GBq/mmol
  Tumor uptake: 9.28 ± 2.24 %ID/g
B16F10 xenografts; specific activity 55.5 TBq/mmol
  Tumor uptake: 10.17 ± 1.81 %ID/g
